In ChEMBL document CHEMBL3612005, “Discovery of N-aryl-naphthylamines as in vitro inhibitors of the interaction between HIV integrase and the cofactor LEDGF/p75” (Eur J Med Chem, 2015):
Calls of active or inactive are those of the source. The calls are words filed in the database; no cut-off is given here.

How the values were obtained:
[1] = molecular target: Human immunodeficiency virus type 1 integrase (Human immunodeficiency virus 1) (UniProt Q7ZJM1); assay: Binding affinity to His6-tagged recombinant HIV1 Integrase assessed as inhibition of protein interaction with 3xFLAG-tagged LEDGF/p75 at 100 uM preincubated for 30 mins followed by 3xFLAG-tagged LEDGF/p75 addition measured after 60 mins by AlphaScreen assay relative to control
Outline: (§1)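 His6-integrase (300 nM final) preincubated with compound 30 min at 4 °C, then FLAG-LEDGF/p75 (300 nM final) added for 60 min at 4 °C; Ni-chelate donor and anti-FLAG acceptor beads (20 µg/mL each) added, 1 h at 30 °C, light-protected. Buffer: 25 mM Tris-HCl pH 7.4, 150 mM NaCl, 1 mM MgCl2, 0.01% Tween-20, 0.1% BSA. Single-point screen at 100 µM; IC50 determined where inhibition exceeded 50%.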

[2] = test system: Human immunodeficiency virus 1; assay: Antiviral activity against HIV1 3B infected in human MT4 cells assessed as protection against virus-induced cytopathic effect by MTT assay; assay type: functional, organism-based; details: Human immunodeficiency virus 1, 3B
Outline: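 MT-4 cells infected with 100–300 CCID50 of HIV-1 IIIB (virus titred in MT-4 cells) with five-fold serial dilutions of compound; protection from viral cytopathic effect read by MTT reduction to formazan, measured spectrophotometrically; EC50 = concentration giving 50% protection.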

[3] = molecular target: Human immunodeficiency virus type 1 integrase (Human immunodeficiency virus 1, UniProt Q7ZJM1); assay: Binding affinity to His6-tagged recombinant HIV1 Integrase assessed as inhibition of protein interaction with 3xFLAG-tagged LEDGF/p75 preincubated for 30 mins followed by 3xFLAG-tagged LEDGF/p75 addition measured after 60 mins by AlphaScreen assay; outline: as §1
[4] = Cytotoxicity against human MT4 cells assessed as reduction in cell viability by MTT assay; assay type: cell-based
Outline: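 Uninfected MT-4 cells exposed to five-fold serial dilutions of compound; viability measured by MTT reduction to formazan, read spectrophotometrically; CC50 = concentration killing 50% of cells.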

Homo sapiens = species on record: Homo sapiens; assay: Inhibition of FLAG-tagged GST (unknown origin) at 100 uM by emission quenching AlphaScreen assay relative to control
Outline: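 Emission-quench counter-screen: FLAG-tagged GST (500 nM final) replaces integrase and LEDGF/p75, otherwise run as the AlphaScreen interaction assay (Ni-chelate donor and anti-FLAG acceptor beads, 20 µg/mL each, 1 h at 30 °C; Tris-HCl pH 7.4 buffer). Compound tested at 100 µM; percent inhibition of signal.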

Chain of Human immunodeficiency virus type 1 integrase (Q7ZJM1 whole entry): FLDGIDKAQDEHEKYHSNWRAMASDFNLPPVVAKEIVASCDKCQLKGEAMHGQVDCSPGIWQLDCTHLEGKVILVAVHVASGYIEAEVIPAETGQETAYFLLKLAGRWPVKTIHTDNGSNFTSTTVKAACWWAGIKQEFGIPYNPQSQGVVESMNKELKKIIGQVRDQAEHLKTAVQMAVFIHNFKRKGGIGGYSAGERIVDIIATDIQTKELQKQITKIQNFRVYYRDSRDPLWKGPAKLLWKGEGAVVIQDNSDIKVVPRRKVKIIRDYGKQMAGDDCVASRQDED
Chain of Human immunodeficiency virus type 1 integrase (Human immunodeficiency virus 1) (Q7ZJM1 as listed by the source): as the sequence (Q7ZJM1 whole entry) above

Compound	inhibition [1]	EC50 [2]	IC50 [3]	CC50 [4]	inhibition (Homo sapiens)
COC(=O)c1ccc(Nc2ccc3ccccc3c2O)cc1	58%				
COc1ccc(Sc2ccc(OC)c3ccccc23)cc1	inactive				
Oc1ccc(Sc2ccc(O)c3ccccc23)cc1	38%				
O=S(=O)(c1ccc(O)cc1)c1ccc(O)c2ccccc12	30%				
Cc1ccc(-c2c(C(OC(C)(C)C)C(=O)O)ccc3sc(C)cc23)cc1 (stereo not given)		0.069 µM	0.046 µM	96 µM	
COC(=O)c1ccc(Cn2cc(C(C)=O)c(=O)c3ccccc32)cc1	46%				
COC(=O)c1ccc(Nc2ccc3ccccc3c2OC)cc1	inactive				
O=C(O)c1ccc(Cn2ccc(=O)c3ccccc32)cc1	inactive				
O=C(O)c1ccc(Nc2ccc3ccccc3c2O)cc1	66%	> 23.7 µM	70.1 µM	23.7 µM	
Fc1ccc(Nc2ccc(F)c3ccccc23)cc1	63%	> 38.4 µM	> 100 µM	38.4 µM	
COC(=O)c1ccc(Cn2ccc(=O)c3ccccc32)cc1	25%				
COC(=O)c1ccc(Nc2cccc3ccccc23)cc1	62%	> 27.5 µM		27.5 µM	
COc1ccc(I)cc1Nc1ccc(OC)c2ccccc12	61%	> 12.5 µM	28.9 µM	12.5 µM	
Oc1c(Nc2ccccc2)ccc2ccccc12	61%				
COC(=O)c1cc(Nc2ccc(OC)c3ccccc23)ccc1OC	inactive				92%
COC(=O)c1ccc(Nc2ccc(O)c3ccccc23)cc1	49%				
COc1c(Nc2ccc(I)cc2)ccc2ccccc12	inactive				
CCOC(=O)c1cn(Cc2ccc(C(=O)OC)cc2)c2ccccc2c1=O	60%	> 5.63 µM	> 100 µM	5.63 µM	
COC(=O)c1ccccc1Nc1c(OC)ccc2ccccc12	inactive				

Compound	inhibition [1]	EC50 [2]	IC50 [3]	CC50 [4]	inhibition (Homo sapiens)
COc1c(Nc2ccccc2)ccc2ccccc12	inactive				
Oc1ccc(Nc2ccc(O)c3ccccc23)cc1	95%				84%
COc1ccc(Nc2ccc(OC)c3ccccc23)cc1C(=O)O	41%				
O=C(O)c1ccccc1Nc1c(O)ccc2ccccc12	56%				
COc1ccc(Nc2ccc(C(=O)O)cc2)c2ccccc12	33%				
O=C(O)c1cc(Nc2ccc(O)c3ccccc23)ccc1O	88%	> 126 µM	19.1 µM	126 µM	52%
COc1ccc(Nc2ccc(OC)c3ccccc23)cc1	57%				
O=C(O)c1ccc(Nc2ccc(O)c3ccccc23)cc1	95%	> 1.07 µM	2.5 µM	1.07 µM	16%
COc1c(Nc2ccc(C(=O)O)cc2)ccc2ccccc12	inactive				
CC(=O)c1cn(Cc2ccc(C(=O)O)cc2)c2ccccc2c1=O	inactive				
COc1ccccc1Nc1ccc(OC)c2ccccc12	inactive				
CSc1ccc(Nc2ccc(F)c3ccccc23)cc1	inactive				
COc1ccc(S(=O)(=O)c2ccc(OC)c3ccccc23)cc1	inactive				
COC(=O)c1ccc(Nc2ccc(OC)c3ccccc23)cc1	59%		34.8 µM		inactive
COc1ccc(Nc2ccccc2)c2ccccc12	inactive				
COC(=O)c1ccccc1Nc1c(O)ccc2ccccc12	28%				
O=C(O)c1ccc(Cn2cc(C(=O)O)c(=O)c3ccccc32)cc1	16%				
O=C(O)c1ccc(Nc2cccc3ccccc23)cc1	39%				
COc1ccc2ccccc2c1Nc1c(OC)ccc2ccccc12	100%	> 3.41 µM	13.8 µM	3.41 µM	74%
